HNF4A DNA FP = change in binding of human HNF4 alpha to DNA; AID 1224865; 360,000 tested, 0.3% active; HNF4a-FITC DNA binding, fluorescence polarization, 1 h; activity change, % at 10 µM; P41235; in the data active = activity change above about 30%, passing the limit was not always enough
TPT1 inh = inhibitors of Candida albicans tRNA 2'-phosphotransferase TPT1. inhibition, % at 5 µM. recombinant caTPT1, FP RNA substrate dephosphorylation. 300,000 tested, 0.81% active. AID 1962;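 active = inhibition above the mean of all tested compounds plus 3 SD, set per screening campaign, cut at about 24% in these data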;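 also: plate controls were DMSO alone for no effect and ferristatin control at 100 nM for full effect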
CSN deneddyl inh = blocks human CSN-mediated cullin deneddylation; Q92905; Purified CSN, SCF-Nedd8-OG deneddylation, fluorescence polarization; inhibition, % at 12.5 µM; 360,000 tested, 0.38% active;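 active = pattern-corrected inhibition above about 35%, with an unprinted fluorescence ratio check between 0.5 and 1.5, limit read from the data, passing the limit was not always enough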;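 also: 0% = enzyme with substrate and 100% = substrate without enzyme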
Target sequence (Q92905 whole entry, looked up, one chain of several): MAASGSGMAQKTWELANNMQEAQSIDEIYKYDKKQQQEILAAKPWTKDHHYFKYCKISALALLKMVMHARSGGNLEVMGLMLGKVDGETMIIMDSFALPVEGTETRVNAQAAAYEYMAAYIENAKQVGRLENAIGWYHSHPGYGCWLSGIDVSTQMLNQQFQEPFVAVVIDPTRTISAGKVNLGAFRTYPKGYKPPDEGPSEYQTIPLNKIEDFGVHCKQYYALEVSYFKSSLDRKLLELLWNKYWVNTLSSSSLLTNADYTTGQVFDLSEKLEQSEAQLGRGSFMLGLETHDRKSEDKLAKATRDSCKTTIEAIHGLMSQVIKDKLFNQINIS
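test system = HEK293T-derived human Csn5 enzyme | amount = 0.24 nM Csn5 enzyme, final concentration | medium = Tris/NaCl/DTT buffer, pH 7.5 | schedule = 90 min reaction at room temperature | signal = FP | evaluation = inhibition of Csn5 cleavage, % | compound dosing = single dose of 12.5 µM compound with 0.25% DMSO | probe or stimulus = 10 nM SCFSkp2-Nedd8OG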
Rpn11 inh = inhibitors of human proteasome Rpn11. O00487. human 26S proteasome, Ub4-pepOG fluorescence polarization; 20S core pre-blocked with epoxomicin. inhibition, % at 20 µM. 360,000 tested, 0.59% active. AID 588493;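 active = inhibition at 20 µM, scaled to each plate's controls, above about 33%, limit read from the data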
caTPT1 confirm = TPT1 (C. albicans) inhibition, confirmation | recombinant caTPT1, fluorescence polarization, RNase T1 coupled | 2,400 tested, 74% active | shares compounds with TPT1 inh | inhibition, % at 5 µM;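 active = inhibition above the primary screen limit, the mean inhibition of all tested compounds plus 3 SD, cut at about 25% in these data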
RNase T1 counter = counter-screen for TPT1 inhibitors: inhibitors of Aspergillus oryzae RNase T1 | shares compounds with TPT1 inh | RNase T1 cleavage, fluorescence polarization, 1536-well | inhibition, % at 5 µM | 2,400 tested, 83% active;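 active = inhibition above the solvent-only control well mean plus 3 SD, limit set per screening run, cut at about 23% in these data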;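 also: plate controls were DMSO wells with enzyme for no effect and wells without RNase T1 for full effect; inhibitors block cleavage so intact labeled substrate keeps polarization high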
Target sequence (P00651 whole entry, looked up): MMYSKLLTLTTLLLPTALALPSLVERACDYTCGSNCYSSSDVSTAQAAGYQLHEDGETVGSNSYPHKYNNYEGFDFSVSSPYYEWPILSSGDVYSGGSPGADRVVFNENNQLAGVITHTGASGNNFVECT
Numbers without * were called inactive; . = not tested or not shown. Most compounds without a hit are left out; they make up all but 1.5% or so of the library.

SMILES | HNF4A DNA FP | TPT1 inh | CSN deneddyl inh | Rpn11 inh | caTPT1 confirm | RNase T1 counter
Cc1csc(Nc2ccc(C(=O)O)cc2)n1 | -3 | 14 | 4 | 6 | . | .
O=Cc1ccc(-n2nncc2-c2ccc([N+](=O)[O-])cc2)cc1 | -2 | -2 | -3 | 2 | . | .
O=C(OCC(=O)N1CCC(Cc2ccccc2)CC1)c1ccc(O)cc1 | -1 | . | -6 | 0 | . | .
Cc1ccc(-n2nc3c(=O)n(CC(=O)NC4CCCCCC4)nc(C)c3c2C)cc1 | -5 | -2 | -3 | 2 | . | .
O=C1NC(=S)N/C1=C/c1cc([N+](=O)[O-])ccc1O | -2 | 43* | 8 | 23 | 43* | 52*
CCN1C(=O)[C@H]2[C@@H](c3ccc(-c4cc(C(C)=O)cs4)cc3)N3CCCC[C@@]3(C(=O)OC)[C@H]2C1=O | 1 | 0 | -5 | 6 | . | .
COc1ccc(C(=O)N/N=C/c2sc3ccccc3c2O)cc1 | 126 | 139* | 104 | . | 145* | 135*
O=[N+]([O-])c1cccc(/C=N/N2CCN(Cc3ccccc3)CC2)c1 | -2 | -4 | 5 | 0 | . | .
COc1cc(/C=C2\CC/C(=C\c3ccc(OCCO)c(OC)c3)C2=O)ccc1OCCO | 12 | 107* | 34 | . | 114* | 113*
COc1cc(/C=C2\C(=O)ON=C2c2ccccc2)cc(Cl)c1O | -2 | 35* | 2 | 17 | 123* | 128*
O=C1NCCNC1c1ccccc1 (centres undefined) | 1 | . | 4 | 6 | . | .
O=C(/C=C/c1ccc(N2CCC(c3ccccc3)=N2)cc1)c1ccccc1 | . | 115* | . | . | 119* | 114*
CC(=Nc1ccccc1)C1=C(O)COC1=O | -4 | 1 | 1 | 2 | . | .
CC1CCCCC1NC(=O)COC(=O)c1c2c(nc3ccccc13)/C(=C/c1ccco1)CC2 (centres undefined) | -35 | 33* | 25 | 13 | 29* | 41*
COc1cc(/C=C2\SC(=Nc3ccccc3)NC2=O)cc(Cl)c1O | 123 | 105* | 150 | . | 114* | 110*
C=CCN1C(=O)S/C(=C\c2ccc(N3CCOCC3)cc2C)C1=O | 22 | 66* | 10 | 18 | 54* | 66*
COc1ccc(N/C=C2\CCOC2=O)cc1 | 0 | 7 | -3 | -3 | . | .
Cc1cc(N2CCCC2)ccc1/C=C1\NC(=S)N(C)C1=O | 153 | 164* | 141 | . | 167* | 154*
CCn1c(O)c(/C=N/N=C/c2ccc(OC)cc2)c2cc(C3=NNC(=O)CC3)ccc21 | 95* | 47* | 89* | . | 74* | 86*
CCCCN1C(=O)/C(=C/C=C2/CC(C)(C)CN2C)SC1=S | -78 | 169* | -95 | . | 174* | 160*
CCn1c(SCc2nc3scc(-c4ccccc4)c3c(=O)[nH]2)nnc1-c1cccs1 | 12 | 10 | 4 | 32 | . | .
Cc1nc(-c2ccccn2)nc(N(C)c2ccccc2)c1Cl | 0 | -5 | -1 | 12 | . | .
CC(C)CC(=O)N1CCN(Cc2ccc3ccccc3c2)CC1 | 0 | -3 | 6 | 4 | . | .
CN1CCN(C(=O)CN(C2CCCCC2)S(=O)(=O)c2ccccc2)CC1 | -2 | . | -1 | 6 | . | .
CCOCC(=O)Nc1ccc([N+](=O)[O-])cc1OC | -4 | 36* | -2 | 1 | 3 | 6
SMILES | HNF4A DNA FP | TPT1 inh | CSN deneddyl inh | Rpn11 inh | caTPT1 confirm | RNase T1 counter
CC(C)c1ccccc1NC(=O)COC(=O)CCN1C(=O)/C(=C\C=C\c2ccccc2)SC1=S | 10 | 17 | 31 | . | . | .
CN1CCc2c(sc3c2C(=O)NC(c2cccc(OC(=O)c4cccs4)c2)N3)C1 (centres undefined) | 34* | 99* | 36* | . | 110* | 110*
CC1(c2nnnn2Cc2ccccc2)CCC(=O)N1Cc1cccc(C(F)(F)F)c1 (centres undefined) | 2 | . | -1 | . | . | .
NC(c1csc(Nc2ccc(C(=O)NCCO)cc2)n1)C1CCCCC1 (centres undefined) | 3 | . | -2 | -29 | . | .
CN(C)c1ccc(-n2cccc2/C=C/[N+](=O)[O-])cc1 | 6 | -3 | -5 | -2 | . | .
Cc1ccc(O)c(C(=O)c2cc(C#N)c(=O)n(-c3c(C)n(C)n(-c4ccccc4)c3=O)c2)c1 | 6 | 12 | 4 | 25 | . | .
